Assay outcomes: PubChem BioAssay, several laboratories
Only some compounds are listed: those with a hit (about 2.9% of all), similar ones and a draw of the others.
iPSC survival up = enhancers of human iPSC single-cell survival; hiPSC single-cell survival, ATPlite luminescence; 100% = ROCK inhibitor wells, 0% = DMSO; survival enhancement, % at 20 µM; actives 0.044% (n = 360,000); AID 602274; in the data active = survival enhancement above about 18%;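 also: cells exposed to compounds for 16 hours before the ATP read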
beta cell repl = induces beta-cell replication in MIN6 cells; MIN6 cells proliferation, ATPlite luminescence, 48 h; cells starved in 0.2% serum; 100% = growth in 10% serum; proliferation, % at 10 µM; actives 0.29% (n = 330,000); AID 2380;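 active = compounds whose signal lies at least 3.5 SD above the mean of all wells on their plate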;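 also: 0% = DMSO-treated cells in low-serum medium and 100% = 10% serum control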
T cruzi inh = T. cruzi replication inhibition; T. cruzi beta-gal in NIH3T3, luminescence, 90 h; inhibition, % (test concentration not listed); actives 1.4% (n = 300,000); AID 1885;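 active = mean inhibition across valid replicates above about 55%, limit read from the data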;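 also: signal also drops with host cell toxicity which is not excluded here; 0% = plate median of DMSO wells and 100% = zero luminescence signal; higher percent means less beta-gal luminescence so fewer parasites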
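Read-out: Parasite load inhibition, % | Test system: Mouse NIH/3T3 fibroblasts infected with β-gal-expressing T. cruzi Tulahuen C4 | Amount: 5,000 cells/well | Medium: DMEM, 2% fetal bovine serum | Signal: GalScreen β-gal luminescence, detergent lysis, 60 min | Timing: 3 h attach, ≥90 h co-culture | Also added: Tulahuen C4 trypomastigotes, 5000/well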
PG9 binder = small molecules binding HIV-1 gp120 antibody PG9; actives 0.43% (n = 360,000); TR-FRET gp120-PG9 antibody binding; inhibition, % at 6.7 µM; in the data active = inhibition above about 8.5%
TAG inh = triacylglycerol accumulation inhibition; inhibition, % at 12.5 µM; actives 0.66% (n = 230,000); H9c2 cells, Nile Red lipid (TAG) fluorescence; cells loaded with 200 µM oleic acid;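 active = pattern-corrected inhibition of lipid staining of at least 50% with the nuclear-stain viability signal not falling by more than 50%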;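 also: 0% = DMSO wells and 100% = triacsin C control wells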
NR1D1 modulator = modulators of human Rev-erb alpha DNA binding; Rev-erbα–FITC-DNA binding, fluorescence polarization, 90 min; activity, % at 10 µM; actives 0.79% (n = 370,000); AID 1259318;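 active = activity above about 14%, limit read from the data; passing the limit was not always enough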;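 also: 0% = DMSO wells with 35 nM protein and 100% = DMSO wells with 750 nM protein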
Target sequence (P20393 whole entry, looked up): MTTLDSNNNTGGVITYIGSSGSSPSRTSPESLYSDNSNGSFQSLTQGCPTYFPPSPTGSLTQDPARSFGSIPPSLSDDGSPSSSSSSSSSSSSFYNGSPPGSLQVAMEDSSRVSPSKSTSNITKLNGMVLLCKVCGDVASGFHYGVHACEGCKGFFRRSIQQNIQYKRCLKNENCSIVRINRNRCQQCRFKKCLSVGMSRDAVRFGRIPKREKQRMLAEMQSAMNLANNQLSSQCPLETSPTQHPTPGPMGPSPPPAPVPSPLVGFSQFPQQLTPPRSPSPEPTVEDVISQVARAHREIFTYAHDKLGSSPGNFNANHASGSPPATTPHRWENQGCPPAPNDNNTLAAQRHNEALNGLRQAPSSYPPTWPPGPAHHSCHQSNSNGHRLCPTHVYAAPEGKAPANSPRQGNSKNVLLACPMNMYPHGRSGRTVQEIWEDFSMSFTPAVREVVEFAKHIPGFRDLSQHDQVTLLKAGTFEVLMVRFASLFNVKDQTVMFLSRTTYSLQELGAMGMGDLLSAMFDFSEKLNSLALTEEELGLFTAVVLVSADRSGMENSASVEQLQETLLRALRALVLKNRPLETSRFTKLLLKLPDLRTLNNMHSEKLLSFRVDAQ
* = called active by the depositor; ? = inconclusive; . = no result given.

SMILES	iPSC survival up	beta cell repl	T cruzi inh	PG9 binder	TAG inh	NR1D1 modulator
CCOc1ccc2cc(C#N)c(SCC(=O)NC(C)CC)nc2c1 (centres undefined)	.	0	-15	.	.	.
NC(=O)c1cn(-c2ccccc2)nc1-c1cc2ccccc2oc1=O	0	0	0	0	-2	-2
Cn1c(=O)c2[nH]c(NN=Cc3cccc(Br)c3)nc2n(C)c1=O	0	.	.	-5	15	1
O=c1cc(O)c2ccc(O)cc2o1	-1	0	-8	0	.	1
O=C(Nc1nc2ccc(Cl)cc2s1)C1CCCO1 (centres undefined)	-1	-4	32	-2	12	-2
COc1ccc2ccccc2c1CNC(C)CCc1ccccc1 (centres undefined)	-1	-4	56*	-1	22	-1
Cn1nc([N+](=O)[O-])nc1Sc1cccc2cccnc12	1	-6	65*	-1	105	-1
CC(=O)c1ccc(-n2cc(-c3ccc(C(C)(C)C)cc3)[n+]3c2SCCC3)cc1	-1	-5	68*	1	-16	-3
O=C1Nc2ccccc2C(=O)N2CCCCC12 (centres undefined)	-1	-1	-13	0	-24	2
CCSc1nc(-c2ccc(OC)cc2)cc(-c2ccccc2)c1C#N	2	-6	16	1	.	21
COc1ccc(N2C(=NC(=O)C3CCCCC3)SC3CS(=O)(=O)CC32)cc1OC (centres undefined)	0	2	-4	-3	.	9
O=C(COc1ccc(F)cc1Cl)N1CCN(C(=O)c2cccs2)CC1	0	1	.	3	5	-1
COc1ccccc1C(=O)C1CCCN(Cc2ccc(Oc3ncccn3)cc2)C1 (centres undefined)	0	-2	73*	-1	10	0
CN1CCN(C(=O)c2cc3nc(-c4ccc(F)cc4)cc(C(F)(F)F)n3n2)CC1	-1	-2	3	-4	10	1
O=C(CCl)N(CCc1ccccc1)CCc1ccccc1	-1	-4	56*	-3	.	-2
Clc1cccc(C[n+]2cc(-c3ccccc3)n3c2CCC3)c1	0	-4	64*	-1	-21	-7
CC1CCCN(C(=O)c2cc(-c3cccs3)nc3ccccc23)C1 (centres undefined)	0	-2	.	0	-22	3
COc1cc(CN/C(C)=C(\C#N)C(N)=O)cc(OC)c1OC	1	-2	-22	1	.	-4
Cc1ccc(NC(=O)c2ccc(Nc3c([N+](=O)[O-])cc([N+](=O)[O-])cc3[N+](=O)[O-])cc2)cc1	-1	-3	59*	-1	.	6
CCOC(=O)C1CCCN(Cc2ccc(-c3ccccc3)cc2)C1 (centres undefined)	1	-4	68*	-1	.	0
COc1ccc(C2c3ccc4ccccc4c3Oc3ncn(CCN(C)C)c(=N)c32)cc1 (centres undefined)	-1	-7	59*	0	.	-7
O=C(NC1CCCCCC1)c1cc2ccccc2oc1=O	-1	0	-9	-3	.	0
COc1ccc(Cn2c(C)nc3c(c(=O)c4ccccc4n3C)c2=O)cc1	-1	2	0	-2	-5	4
CN1CCN(c2ccccc2NC(=O)c2ccc(-c3ccc(Br)cc3)o2)CC1	0	-7	65*	.	28	.
COc1cc(CNCCc2c[nH]c3ccccc23)ccc1OCc1ccccc1F	1	-4	55*	0	.	-5
SMILES	iPSC survival up	beta cell repl	T cruzi inh	PG9 binder	TAG inh	NR1D1 modulator
Cc1cc(Cl)ccc1OCCCC(=O)NC1CCN(C)CC1	-4	-4	71*	.	.	2
Oc1ccc(N2CCN(Cc3ccc(OCCCN4CCCCC4)cc3)CC2)cc1	-4	-6	69*	2	9	-3
O=C(N/N=C/c1cc(Cl)cc(Cl)c1O)c1ccncc1	0	-6	?	1	65*	8
COc1cc(-c2nc(-c3ccc(NC(=O)c4ccc(Br)o4)cc3)no2)cc(OC)c1OC	1	-5	-4	-1	51*	-11
C=CCn1c(SCC(=O)NCCO)nc2sc(C)c(C)c2c1=O	3	13*	-4	-1	-12	2
CCN1CCN(CCCOc2ccccc2-c2ccccc2)CC1	-2	1	.	0	8	-3
COc1ccccc1N1CCN(C(=O)c2ccc3[nH]c4c(c3c2)CC(C)CC4)CC1 (centres undefined)	5	-5	57*	-3	3	5
C/C(CC(=O)Nc1ccc2c(c1)OCCO2)=N\NC(=O)COc1ccc(C)cc1	0	0	-3	1	.	-6
CC1CC(C)CN(c2ccc(C(=O)NCc3ccc4c(c3)OCO4)cc2[N+](=O)[O-])C1 (centres undefined)	4	-5	65*	0	.	3
N#CCCN(Cc1cccnc1)C(=S)Nc1ccccc1Cl	0	.	.	1	6	-5
CC(=O)c1sc(C(C)(C)C)cc1NC(=O)/C=C/C(=O)O	1	-3	.	0	-1	-4
CCN(CC)S(=O)(=O)c1ccc(N2CCN(c3cccc(OC)c3)CC2)c([N+](=O)[O-])c1	-1	-1	65*	2	.	-1
Cc1ccc(C)c(Cn2c(O)c(N=NC(=S)Nc3ccccc3F)c3ccccc32)c1	-1	-3	67*	0	40	0
Nc1ccccc1Nc1cc(-c2ccccc2)nn1-c1cccc(Cl)c1	-1	0	58*	-4	.	4
CCc1ccc(-n2c(SCC(=O)c3ccc4c(c3)NC(=O)CO4)nc3ccccc3c2=O)cc1	0	-3	-57	1	38	13
O=C(C1=C[C@H](C2CCCCC2)C[C@H](OCc2ccc(CO)cc2)O1)N1CCN(Cc2ccc3c(c2)OCO3)CC1	0	-9	57*	.	-43	.
CCOc1ccccc1NC(=O)CSc1nc2ccccc2c(=O)n1CC1CCCO1 (centres undefined)	1	1	10	0	.	-2
CCN1/C(=C\c2ccc3cc(C)ccc3[n+]2CC)Sc2cc(C)c(C)cc21	-4	.	64*	-3	-60	8
O=C(N/N=C/c1cc(Cl)cc([N+](=O)[O-])c1O)c1ccc2c(c1)OCO2	0	-5	57*	-2	.	12
NS(=O)(=O)c1ccc2nc(NC(=O)c3ccc4ncsc4c3)sc2c1	0	1	-4	.	-9	.
